Test [1] addresses T1, Inosine-5'-monophosphate dehydrogenase (Cryptosporidium parvum, UniProt Q8T6T2).
T1 sequence (Q8T6T2 whole entry): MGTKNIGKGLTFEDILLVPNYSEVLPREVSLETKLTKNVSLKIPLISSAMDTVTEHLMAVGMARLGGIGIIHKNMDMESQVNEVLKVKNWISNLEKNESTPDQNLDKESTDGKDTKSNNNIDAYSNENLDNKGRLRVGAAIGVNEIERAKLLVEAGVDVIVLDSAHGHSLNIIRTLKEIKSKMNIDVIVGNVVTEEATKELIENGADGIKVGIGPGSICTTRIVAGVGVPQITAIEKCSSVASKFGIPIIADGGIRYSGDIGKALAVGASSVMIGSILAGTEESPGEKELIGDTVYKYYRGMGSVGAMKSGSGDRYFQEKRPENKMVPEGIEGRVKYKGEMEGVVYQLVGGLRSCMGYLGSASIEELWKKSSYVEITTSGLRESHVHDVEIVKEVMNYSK
Put plainly: Inhibition of Cryptosporidium parvum IMPDH assessed as reduction in NADH production. An outline of the steps:
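Purified expressed CpIMPDH enzyme; activity followed by NADH production. IC50 taken as the average of three independent experiments unless otherwise noted.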

In test [2] the target is Inosine-5'-monophosphate dehydrogenase 2 (Homo sapiens) (UniProt P12268). Put plainly: Inhibition of human IMPDH2 assessed as reduction in NADH production at 5 uM.

We go through 20 compounds from ChEMBL document CHEMBL3351328.

Broadly, the IC50 is the midpoint of a concentration-inhibition curve. The term inhibition denotes the share of the control response that was lost under treatment.

SMILES strings stand for the structures.

Chain of Inosine-5'-monophosphate dehydrogenase 2 (Homo sapiens) (P12268 2-514 limits assumed): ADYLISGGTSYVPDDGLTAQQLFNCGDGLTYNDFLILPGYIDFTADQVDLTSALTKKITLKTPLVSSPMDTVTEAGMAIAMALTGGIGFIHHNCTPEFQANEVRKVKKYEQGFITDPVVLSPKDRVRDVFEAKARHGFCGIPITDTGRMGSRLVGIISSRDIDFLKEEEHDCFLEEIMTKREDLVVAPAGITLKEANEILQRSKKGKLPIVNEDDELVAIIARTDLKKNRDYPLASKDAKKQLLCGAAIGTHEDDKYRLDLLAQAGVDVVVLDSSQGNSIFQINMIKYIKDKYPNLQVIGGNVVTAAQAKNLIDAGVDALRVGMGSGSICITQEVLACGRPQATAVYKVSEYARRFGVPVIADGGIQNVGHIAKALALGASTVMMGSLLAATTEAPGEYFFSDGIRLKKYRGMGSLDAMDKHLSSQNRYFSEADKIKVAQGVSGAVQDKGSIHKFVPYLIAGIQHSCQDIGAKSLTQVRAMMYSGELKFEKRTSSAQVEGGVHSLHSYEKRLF

Consider `O=C(Cn1ncc2c(=O)oc3ccccc3c21)Nc1cccc(Cl)c1`, for which the IC50 in test [1] is above 5 µM. As to `O=C(Cn1ncc2c(=O)oc3ccccc3c21)Nc1ccc2ncccc2c1`, in test [1], the IC50 amounted to 0.08 µM. In addition, the inhibition in test [2] is below 20%. Take `O=C(Cn1ncc2c(=O)oc3ccccc3c21)Nc1ccc(F)cc1`: in test [1], the IC50 came to 0.46 µM. In addition, the inhibition in test [2] is below 20%. As to `O=C(Cn1ncc2c(=O)oc3ccccc3c21)Nc1ccc(Cl)cc1Cl`, in test [1], the IC50 was above 5 µM. Regarding `O=C(Cn1ncc2c(=O)oc3ccccc3c21)Nc1ccc2[nH]cnc2c1`, the IC50 in test [1] is 2.5 µM.

Turning to `COc1cc(NC(=O)Cn2ncc3c2-c2ccccc2CC3)ccc1Cl`, the IC50 in test [1] worked out at 0.1 µM. The inhibition in test [2] was below 20%. `COc1cccc(NC(=O)Cn2ncc3c(=O)oc4ccccc4c32)c1`: the IC50 in test [1] turned out to be 1.5 µM.

Regarding `O=C(Cn1ncc2c(=O)oc3ccccc3c21)Nc1ccc2cc[nH]c2c1`, in test [1], the IC50 came to 0.12 µM. The inhibition in test [2] was below 20%. Consider `COc1cc(NC(=O)Cn2ncc3c(=O)oc4ccccc4c32)ccc1Cl`, for which the IC50 in test [1] amounted to 0.02 µM. Moreover, the inhibition in test [2] was below 20%. Turning to `O=C(Cn1ncc2c(=O)oc3ccccc3c21)Nc1ccc2[nH]ccc2c1`, the IC50 in test [1] was above 5 µM. For `O=C(Cn1ncc2c(=O)oc3ccccc3c21)Nc1ccc2ccccc2c1`, the IC50 in test [1] is 0.067 µM. For the same compound, in test [2], the inhibition is below 20%. For the compound `COc1cc(N(C)C(=O)Cn2ncc3c(=O)oc4ccccc4c32)ccc1Cl`, the IC50 in test [1] is above 5 µM. Take `COc1cc(NC(=O)Cn2ncc3c2-c2ccccc2OC3)ccc1Cl`: in test [1], the IC50 came out at 0.07 µM. In test [2], the inhibition was below 20%.

Turning to `O=C(Cn1ncc2c(=O)oc3ccccc3c21)Nc1ccc(C(F)(F)F)cc1`, the IC50 in test [1] came out at 0.58 µM. Further, the inhibition in test [2] was below 20%.

As for `O=C(Cn1ncc2c(=O)oc3ccccc3c21)Nc1ccccc1Cl`, the IC50 in test [1] is above 5 µM. Still for that read-out and setting: as for `COc1ccc(NC(=O)Cn2ncc3c(=O)oc4ccccc4c32)cc1OC`, the figure is 2.5 µM. In the case of `COc1cc(NC(=O)C(C)n2ncc3c(=O)oc4ccccc4c32)ccc1Cl` (stereo unspecified), the IC50 in test [1] is 0.063 µM. Moreover, the inhibition in test [2] is below 20%. The corresponding values for `O=C(Cn1ncc2c(=O)oc3ccccc3c21)Nc1ccc(Cl)c(Cl)c1` are 0.044 µM and below 20%.

With `COc1cc(NC(=O)Cn2ncc3c(=O)oc4cc(C)ccc4c32)ccc1Cl`, in test [1], the IC50 was 2 µM. On to `O=C(Cn1ncc2c(=O)oc3ccccc3c21)Nc1ccc2c(c1)OCCO2`, for which the IC50 in test [1] amounted to 0.19 µM. Further, the inhibition in test [2] was below 20%.
